pEC50, pIC50: −log10 of the molar value.
Key:
[1] = species: Homo sapiens; experiment: Selectivity ratio of IC50 for 5-HT3A receptor (unknown origin) to EC50 for alpha7 nAChR (unknown origin) expressed in HEK293 cells; type: cell-based
Outline: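 Selectivity ratio calculated as 5-HT3A IC50 (FLIPR Ca2+ antagonist assay) divided by α7 EC50 (FLIPR Ca2+ agonist assay).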

[2] = biological target: Neuronal acetylcholine receptor subunit alpha-7 (Rattus norvegicus, UniProt Q05941); experiment: Agonist activity at rat alpha7 nAChR expressed in HEK293 cells co-expressing human RIC-3 assessed as area under current curve at holding potential of -90 mV by whole-cell voltage clamp electrophysiology method; type: cell-based
Outline: (§1)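 Concentration-response patch-clamp electrophysiology in HEK-293 cells expressing rat α7 nAChR. EC50 is taken from response area. Efficacy is given as Ymax from both area and peak response.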

[3] = biological target: Neuronal acetylcholine receptor subunit alpha-7 (Rattus norvegicus) (UniProt Q05941); experiment: Agonist activity at rat alpha7 nAChR expressed in HEK293 cells co-expressing human RIC-3 assessed as maximum peak current at 10 uM at holding potential of -90 mV by whole-cell voltage clamp electrophysiology method relative to acetylcholine; type: cell-based; outline: as §1
[4] = biological target: T1, 5-hydroxytryptamine receptor 3A (Homo sapiens, UniProt P46098); experiment: Antagonist activity at 5-HT3A receptor (unknown origin) assessed as decrease in calcium influx by Fluo-4-AM dye based FLIPR assay
T1 sequence (P46098 whole entry): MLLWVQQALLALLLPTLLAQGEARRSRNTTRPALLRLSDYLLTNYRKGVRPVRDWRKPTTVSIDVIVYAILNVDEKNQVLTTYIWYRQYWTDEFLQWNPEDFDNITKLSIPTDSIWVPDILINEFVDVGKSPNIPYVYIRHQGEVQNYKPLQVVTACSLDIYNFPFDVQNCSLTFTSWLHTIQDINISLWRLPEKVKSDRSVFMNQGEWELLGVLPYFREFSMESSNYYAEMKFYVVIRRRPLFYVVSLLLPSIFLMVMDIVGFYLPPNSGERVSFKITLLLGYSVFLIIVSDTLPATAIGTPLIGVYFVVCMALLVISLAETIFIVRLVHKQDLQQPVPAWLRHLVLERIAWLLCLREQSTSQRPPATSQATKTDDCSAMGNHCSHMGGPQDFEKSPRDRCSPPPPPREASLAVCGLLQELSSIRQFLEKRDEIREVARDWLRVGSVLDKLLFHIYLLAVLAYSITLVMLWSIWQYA
Outline: (§2)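 Ca2+-based fluorescence imaging plate reader screen, run as two assays: α7 nAChR agonism and 5-HT3A receptor antagonism. Number of determinations recorded per value.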

[5] = biological target: Neuronal acetylcholine receptor subunit alpha-7 (Rattus norvegicus) (UniProt Q05941); experiment: Agonist activity at rat alpha7 nAChR expressed in HEK293 cells co-expressing human RIC-3 assessed as area under current curve at 10 uM at holding potential of -90 mV by whole-cell voltage clamp electrophysiology method relative to acetylcholine; type: cell-based; outline: as §1
[6] = biological target: Neuronal acetylcholine receptor subunit alpha-7 (Homo sapiens, UniProt P36544); experiment: Agonist activity at alpha7 nAChR (unknown origin) expressed in HEK293 cells assessed as increase in calcium influx by Fluo-4-AM dye based FLIPR assay; type: cell-based; outline: as §2
[7] = Ratio of drug uptake in Wistar rat brain to plasma at 3 mg/kg, sc after 2 hrs; type: ADME, organism-based; conditions: read-out: BPR
Outline: (§3)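 Plasma concentration and brain/plasma ratio measured at 3 and 10 mg/kg sc, in the same rats used for the prefrontal c-fos/Arc expression study.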

[8] = Drug uptake in Wistar rat brain at 3 mg/kg, sc after 2 hrs; type: ADME, organism-based; conditions: read-out: Drug uptake
[9] = system: Rattus norvegicus; experiment: In vivo agonist activity at alpha7 nAChR in Wistar rat assessed as induction of Arc gene expression in medial prefrontal cortex at 1 mg/kg, sc after 2 hrs by qPCR method relative to control; type: functional
Outline: (§4)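 Rats dosed sc (0.3–10 mg/kg; vehicle 2 mL/kg sc) and c-fos and Arc expression measured in medial prefrontal cortex. Values are normalized to vehicle, mean ± SEM, N = 8. Comparison with vehicle by Dunnett's multiple comparison test (adjusted p). β2-microglobulin served as endogenous control. Plasma and brain/plasma levels were sampled at 3 and 10 mg/kg.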

[10] = Plasma concentration in Wistar rat at 0.3 mg/kg, sc after 2 hrs; type: ADME, organism-based
[11] = Drug uptake in Wistar rat brain at 1 mg/kg, sc after 2 hrs; type: ADME, organism-based; conditions: read-out: Drug uptake
[12] = system: Rattus norvegicus; experiment: In vivo agonist activity at alpha7 nAChR in Wistar rat assessed as induction of Arc gene expression in medial prefrontal cortex at 10 mg/kg, sc after 2 hrs by qPCR method relative to control; type: functional
Outline: (§5)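 Rats dosed sc at 0.3–10 mg/kg, or with vehicle at 2 mL/kg sc. Medial prefrontal cortex was assayed for c-fos and Arc expression, normalized to vehicle, with β2-microglobulin as the endogenous control. Data are mean ± SEM, N = 8. Dunnett's multiple comparison test against vehicle gave adjusted p values.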

[13] = Drug uptake in Wistar rat brain at 10 mg/kg, sc after 2 hrs; type: ADME, organism-based; conditions: read-out: Drug uptake
[14] = Plasma concentration in Wistar rat at 3 mg/kg, sc after 2 hrs; type: ADME, organism-based; outline: as §3
[15] = Plasma concentration in Wistar rat at 10 mg/kg, sc after 2 hrs; type: ADME, organism-based; outline: as §3
[16] = Ratio of drug uptake in Wistar rat brain to plasma at 10 mg/kg, sc after 2 hrs; type: ADME, organism-based; conditions: read-out: BPR; outline: as §3
[17] = system: Rattus norvegicus; experiment: In vivo agonist activity at alpha7 nAChR in Wistar rat assessed as induction of c-fos gene expression in medial prefrontal cortex at 10 mg/kg, sc after 2 hrs by qPCR method relative to control; type: functional; outline: as §5
[18] = Drug uptake in Wistar rat brain at 0.3 mg/kg, sc after 2 hrs; type: ADME, organism-based; conditions: read-out: Drug uptake
[19] = Ratio of drug uptake in Wistar rat brain to plasma at 1 mg/kg, sc after 2 hrs; type: ADME, organism-based; conditions: read-out: BPR
[20] = system: Rattus norvegicus; experiment: In vivo agonist activity at alpha7 nAChR in Wistar rat assessed as induction of c-fos gene expression in medial prefrontal cortex at 0.3 mg/kg, sc after 2 hrs by qPCR method relative to control; type: functional; outline: as §4
[21] = system: Rattus norvegicus; experiment: Effect on beta2-microglobulin gene expression in Wistar rat medial prefrontal cortex at 0.3 to 10 mg/kg, sc after 2 hrs by qPCR method; type: ADME, organism-based; conditions: in vivo; outline: as §5
[22] = Ratio of drug uptake in Wistar rat brain to plasma at 0.3 mg/kg, sc after 2 hrs; type: ADME, organism-based; conditions: read-out: BPR
[23] = Plasma concentration in Wistar rat at 1 mg/kg, sc after 2 hrs; type: ADME, organism-based
[24] = system: Rattus norvegicus; experiment: In vivo agonist activity at alpha7 nAChR in Wistar rat assessed as induction of Arc gene expression in medial prefrontal cortex at 0.3 mg/kg, sc after 2 hrs by qPCR method relative to control; type: functional; outline: as §4
[25] = system: Rattus norvegicus; experiment: In vivo agonist activity at alpha7 nAChR in Wistar rat assessed as induction of c-fos gene expression in medial prefrontal cortex at 3 mg/kg, sc after 2 hrs by qPCR method relative to control; type: functional; outline: as §4
[26] = system: Rattus norvegicus; experiment: In vivo agonist activity at alpha7 nAChR in Wistar rat assessed as induction of Arc gene expression in medial prefrontal cortex at 3 mg/kg, sc after 2 hrs by qPCR method relative to control; type: functional; outline: as §4
[27] = biological target: Neuronal acetylcholine receptor subunit alpha-7 (Rattus norvegicus) (UniProt Q05941); experiment: Displacement of [125I]Tyr54-alpha-Bungarotoxin from rat alpha7 nAChR expressed in HEK293 cell membranes co-expressing human RIC-3 after 2 hrs by gamma counting method
[28] = system: Rattus norvegicus; experiment: In vivo agonist activity at alpha7 nAChR in Wistar rat assessed as induction of c-fos gene expression in medial prefrontal cortex at 1 mg/kg, sc after 2 hrs by qPCR method relative to control; type: functional; outline: as §4
[29] = system: Rattus norvegicus; experiment: Effect on beta2-microglobulin gene expression in Wistar rat medial prefrontal cortex at 10 mg/kg, sc after 2 hrs by qPCR method; type: ADME, organism-based; conditions: in vivo; outline: as §5

Sequence of Neuronal acetylcholine receptor subunit alpha-7 (Homo sapiens, UniProt P36544) (P36544 whole entry): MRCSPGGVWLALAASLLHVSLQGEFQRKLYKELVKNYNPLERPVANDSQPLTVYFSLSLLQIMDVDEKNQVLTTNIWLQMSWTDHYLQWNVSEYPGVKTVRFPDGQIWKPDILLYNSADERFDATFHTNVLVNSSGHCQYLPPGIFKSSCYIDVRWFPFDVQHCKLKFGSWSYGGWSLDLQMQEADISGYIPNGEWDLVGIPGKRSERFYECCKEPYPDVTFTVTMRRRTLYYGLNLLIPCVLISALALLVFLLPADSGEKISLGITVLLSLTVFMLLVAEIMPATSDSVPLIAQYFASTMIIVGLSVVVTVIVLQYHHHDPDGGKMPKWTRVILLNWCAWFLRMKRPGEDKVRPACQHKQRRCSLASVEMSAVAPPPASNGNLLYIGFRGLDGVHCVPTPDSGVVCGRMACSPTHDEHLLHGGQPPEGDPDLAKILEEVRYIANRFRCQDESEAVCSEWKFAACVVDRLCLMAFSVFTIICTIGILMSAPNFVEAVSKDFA
Sequence of Neuronal acetylcholine receptor subunit alpha-7 (Rattus norvegicus, UniProt Q05941) (Q05941 whole entry): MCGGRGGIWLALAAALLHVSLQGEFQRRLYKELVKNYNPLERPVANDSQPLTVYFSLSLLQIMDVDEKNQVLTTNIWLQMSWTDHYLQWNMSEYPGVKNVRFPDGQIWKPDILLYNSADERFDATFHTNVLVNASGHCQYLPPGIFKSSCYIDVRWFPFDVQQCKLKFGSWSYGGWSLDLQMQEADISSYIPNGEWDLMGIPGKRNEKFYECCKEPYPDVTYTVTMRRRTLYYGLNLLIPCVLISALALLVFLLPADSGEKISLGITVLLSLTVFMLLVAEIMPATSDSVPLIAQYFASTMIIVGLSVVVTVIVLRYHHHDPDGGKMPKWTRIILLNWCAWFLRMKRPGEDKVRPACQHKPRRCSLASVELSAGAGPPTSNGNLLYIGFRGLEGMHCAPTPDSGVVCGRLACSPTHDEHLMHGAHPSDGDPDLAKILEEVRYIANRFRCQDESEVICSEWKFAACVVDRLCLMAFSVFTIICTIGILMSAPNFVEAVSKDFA
Sequence of Neuronal acetylcholine receptor subunit alpha-7 (Rattus norvegicus) (Q05941 whole entry): as above

CN1C(Nc2nc3ccccc3s2)=NCC12CN1CCC2CC1 (configuration not stated)
Ratio IC50/EC50 [1]: 0.25 | pEC50 [2]: 5.92 | Emax [3]: 25% | pIC50 [4]: 7.37 | Emax [5]: 67% | pEC50 [6]: 6.77

Clc1ccc2c(NC3=NCC4(CN5CCC4CC5)N3)ncnn12 (configuration not stated)
Ratio IC50/EC50 [1]: 610 | pIC50 [4]: 4.42 | pEC50 [6]: 7.21

c1ccc2sc(NC3=NCC4(CN5CCC4CC5)N3)nc2c1 (configuration not stated)
Kp at 2 h [7]: 4 | concentration at 2 h [8]: 524 nM | fold change (FC) [9]: 1 | concentration at 2 h [10]: 12 nM | Ratio IC50/EC50 [1]: 1 | concentration at 2 h [11]: 184 nM | fold change (FC) [12]: 2.7 | concentration at 2 h [13]: 1920 nM | concentration at 2 h [14]: 130 to 131 nM | concentration at 2 h [15]: 460 to 463 nM | Kp at 2 h [16]: 4.1 | fold change (FC) [17]: 1.9 | concentration at 2 h [18]: 58 nM | Kp at 2 h [19]: 4.3 | pEC50 [2]: 6.70 | fold change (FC) [20]: 1.5 | Activity [21]: Non-Toxic | Emax [3]: 29% | Kp at 2 h [22]: 4.8 | pIC50 [4]: 7.59 | concentration at 2 h [23]: 43 nM | fold change (FC) [24]: 1.2 | fold change (FC) [25]: 1.7 | fold change (FC) [26]: 1.5 | Emax [5]: 78% | INH [27]: 240 nM | fold change (FC) [28]: 1.1 | pEC50 [6]: 7.59

Clc1cccc2sc(NC3=NCC4(CN5CCC4CC5)N3)nc12 (racemic)
Ratio IC50/EC50 [1]: 0.32 | pIC50 [4]: 7.42 | pEC50 [6]: 6.92

COc1cc(NC2=NCC3(CN4CCC3CC4)N2)ncn1 (racemic)
Ratio IC50/EC50 [1]: > 77 | pIC50 [4]: < 4.00 | pEC50 [6]: 5.89

Clc1ccc2nc(NC3=NCC4(CN5CCC4CC5)N3)sc2n1 (racemic)
Ratio IC50/EC50 [1]: 570 | pIC50 [4]: 4.49 | pEC50 [6]: 7.25

CCN1C(Nc2nc3ccc(OC)cc3s2)=NCC12CN1CCC2CC1 (racemic)
Ratio IC50/EC50 [1]: > 1 | pIC50 [4]: < 4.92 | pEC50 [6]: < 5.00

c1ccc2nc(NC3=NCC4(CN5CCC4CC5)N3)cnc2c1 (racemic)
Ratio IC50/EC50 [1]: 2.9 | pIC50 [4]: 5.85 | pEC50 [6]: 6.31

c1cn(-c2cc(NC3=NCC4(CN5CCC4CC5)N3)ncn2)cn1 (racemic)
Ratio IC50/EC50 [1]: 460 | pIC50 [4]: 5.19 | pEC50 [6]: 6.85

Clc1cnc(NC2=NCC3(CN4CCC3CC4)N2)nc1 (racemic)
Ratio IC50/EC50 [1]: 2.1 | pEC50 [2]: 5.96 | Emax [3]: 11% | pIC50 [4]: 6.21 | Emax [5]: 44% | pEC50 [6]: 6.54

Clc1ccc(NC2=NCC3(CN4CCC3CC4)N2)nc1 (racemic)
Ratio IC50/EC50 [1]: 0.72 | pIC50 [4]: 6.07 | pEC50 [6]: 5.92

CN1C(Nc2nc3ccc(Cl)nc3s2)=NCC12CN1CCC2CC1 (racemic)
Ratio IC50/EC50 [1]: 24 | pIC50 [4]: 4.89 | pEC50 [6]: 6.26

COc1ccc2sc(NC3=NCC4(CN5CCC4CC5)N3)nc2c1 (racemic)
Ratio IC50/EC50 [1]: 0.068 | pIC50 [4]: 7.29 | pEC50 [6]: 6.12

Cc1ccc2nc(NC3=NCC4(CN5CCC4CC5)N3)oc2c1 (racemic)
Ratio IC50/EC50 [1]: 210 to 250 | pEC50 [2]: 6.30 | Emax [3]: 16% | pIC50 [4]: 5.13 | Emax [5]: 58% | pEC50 [6]: 7.46

COc1ccc2nc(NC3=NCC4(CN5CCC4CC5)N3)sc2c1 (racemic)
Ratio IC50/EC50 [1]: 36 | pIC50 [4]: 4.49 | pEC50 [6]: 6.06

Clc1cnc(NC2=NCC3(CN4CCC3CC4)N2)cn1 (racemic)
Ratio IC50/EC50 [1]: 5.7 | pIC50 [4]: 5.25 | pEC50 [6]: 6.00

c1ccc2c(NC3=NCC4(CN5CCC4CC5)N3)ncnc2c1 (racemic)
Ratio IC50/EC50 [1]: 27 | pIC50 [4]: 4.84 | pEC50 [6]: 6.28

c1ccc2oc(NC3=NCC4(CN5CCC4CC5)N3)nc2c1 (racemic)
Ratio IC50/EC50 [1]: 0.49 | pIC50 [4]: 7.59 | pEC50 [6]: 7.28

Clc1ccc2nc(NC3=NCC4(CN5CCC4CC5)N3)sc2c1 (racemic)
Ratio IC50/EC50 [1]: 120 | pEC50 [2]: 5.92 | Emax [3]: 5% | pIC50 [4]: 4.74 | Emax [5]: 33% | pEC50 [6]: 6.82

O=C(Oc1ccc(Br)cc1)N1CCN2CCC1CC2 [SSR180711]
Activity [29]: Non-Toxic | fold change (FC) [12]: 3.9 | fold change (FC) [17]: 2.4
